High-throughput results deposited in PubChem by several laboratories.
ABCG2 block = ABCG2 efflux pump inhibitors, primary screen, multiplex with ABCB1, IgMXP3 cells, flow cytometry; JC-1 efflux; inhibition, % at 6.6 µM; 190,000 compounds, 0.1% hits;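 active = inhibition above 80%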
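System: two drug-resistant human cell lines, ABCG2 and ABCB1; controls: nicardipine high and DMSO low controls; times: 10 min exposure at 25 °C with rotation, no wash; detection: flow cytometry of retained JC-1 fluorescence; read-out basis: percent efflux inhibition, scaled nicardipine 100% to DMSO 0%; doses: one concentration, 6.6 µM final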
PMI act satM6P = human PMI activators, high substrate, primary screen, biochemical, fluorescence intensity, near-saturating mannose 6-phosphate; Mannose-6-phosphate isomerase (Homo sapiens), P34949; coupled PMI enzyme assay, resazurin fluorescence, 20 min; active compounds read high; 1 = untreated enzyme, 0 = substrate-free blank; activation factor at 20 µM; 190,000 compounds, 0.34% hits;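 active = activation factor of 2 or more at 20 µM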
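Test system: human phosphomannose isomerase with PGI, G6PDH, diaphorase coupling enzymes; Amount: PMI at 15 ng/mL final; Reagent: Mannose-6-phosphate 1.0 mM (near-saturating) plus 0.22 mM NADP+; Timing: 20 min, room temperature; Technique: resorufin fluorescence at Ex 544/Em 590 nm; Dosing: 20 µM single dose.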
Cl transport mod = KCC2 cotransporter modulators, thallium flux, primary screen, cell-based, HEK293 KCC2, FluoZin-2 fluorescence, MLSMR. 190,000 compounds, 2.2% hits. Solute carrier family 12 member 5 (Homo sapiens), Q9H2X9. B-score of Tl+ flux slope (higher = more flux/activation; lower = inhibition) at 10 µM. KCC2 cells, thallium flux FluoZin-2 fluorescence. AID 1456, 2008;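 active = thallium flux slope and its plate-corrected score both differing from the plate sample mean at a set confidence after two filtering rounds, in either direction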;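 note: slope of fluorescence scaled to starting intensity during 10 to 20 s after thallium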
PMI act = activators of human PMI, primary screen, biochemical, fluorescence intensity, near-Km mannose 6-phosphate. AID 1214, 2008. activation factor at 20 µM. purified human PMI, coupled resazurin fluorescence, 20 min; active compounds read high; 1 = vehicle control, 0 substrate-free wells. Mannose-6-phosphate isomerase (Homo sapiens), P34949. 190,000 compounds, 0.005% hits;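 active = activation factor of 2 or more at 20 µM, relative to plate controls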
ABCB1 block = ABCB1 efflux pump inhibitors, primary screen, cell-based, multiplex, flow cytometry, ABCG2 counter-screen; ATP-dependent translocase ABCB1 (Homo sapiens), P08183; CCRF-Adr cells, JC-1 efflux; inhibition, % at 6.6 µM; 190,000 compounds, 0.067% hits; in the data active = inhibition above about 40%;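 note: higher value means more JC-1 retained so stronger ABCB1 efflux block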
ROMK primary = ROMK potassium channel modulators, primary screen, cell-based, thallium flux, MLSMR library; ATP-sensitive inward rectifier potassium channel 1 (Homo sapiens), P48048; Tet-inducible ROMK, thallium flux fluorescence; actives lie on both sides; B-score at 10 µM; 130,000 compounds, 2% hits; AID 1918, 2009;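 active = signal ratio slope over the read window, or its plate-corrected B-score, at least 3 SD from the plate mean, either direction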;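 note: B-score of the F/F0 ratio slope over 7 to 12 s after thallium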
Of the large screens only hits and unclear results are named; the others gave an inactive call. Sampled rows, rich in hits. Any-hit rate of the full collection: about 3.3%.

CCOC(=O)c1cc(-c2ccc(C)cc2)n(CCC(=O)N2CCN(c3ccccn3)CC2)c1C	none (no result: ROMK primary)
CN1CCN(C(=S)c2cn(Cc3ccccc3F)c3ccccc23)CC1	none
COC(=O)c1c(NC(=S)Nc2ccc(F)cc2[N+](=O)[O-])sc2c1CCCCC2	Cl transport mod 20 (no result: ROMK primary)
N#C/C(=C/c1ccc(N2CCOCC2)o1)C(=O)Nc1ccccc1	none (no result: ROMK primary)
CCOC(=O)c1c(N)sc2c1CCC(C)C2 (centres undefined)	none (no result: ROMK primary)
c1ccc(Cc2nnc(-c3ccccc3)o2)cc1	Cl transport mod 14 (no result: ROMK primary)
CCOc1cc2[nH]c(=S)n(CCOC)c(=O)c2cc1OCC	none
CCOC(=O)C(C(=O)OCC)c1cc(Br)c2noc3c2c1C(=O)c1ccccc1-3	ABCG2 block active, ABCB1 block 156 (no result: Cl transport mod, ROMK primary)
O=C(NC(=S)Nc1nc2ccccc2s1)c1ccco1	Cl transport mod 36.8 (no result: ROMK primary)
CCN(CC)C(=S)SC1CCCCN(C(=O)c2ccccc2)C1=O (centres undefined)	none (no result: ABCG2 block, PMI act satM6P, PMI act, ABCB1 block, ROMK primary)
COc1cc(C2C3=C(CCCC3=O)Nc3[nH]n(-c4ccccc4)c(=O)c32)ccc1OC(C)=O (centres undefined)	PMI act satM6P 2
O=C(CCCn1c(=S)[nH]c2cc3c(cc2c1=O)OCO3)N1CCN(c2ccccc2)CC1	none (no result: ROMK primary)
CC(Nc1ccc(Cl)c(Cl)c1)C(=O)NN (centres undefined)	none (no result: ABCG2 block, PMI act satM6P, PMI act, ABCB1 block, ROMK primary)
COc1ccc(-c2nc(Cn3c(SCc4ccccc4F)nc4ccncc43)c(C)o2)cc1	none (no result: ROMK primary)
O=C(Oc1ccc(Cl)c2cccnc12)c1cccc([N+](=O)[O-])c1	none (no result: ROMK primary)
CC(=O)Nc1ccc(S(=O)(=O)NCC2CCC(C(=O)NC(C)c3ccc4c(c3)OCCO4)CC2)cc1 (centres undefined)	none
CCN(CC)C(=O)CNC(=O)Cc1ccc(Cl)cc1	none
O=C(NC(=S)N(Cc1ccccc1)c1ccccn1)C1CCCCC1	none (no result: ROMK primary)
CCCn1cc(NC(=O)c2cc(-c3ccccc3)on2)cn1	ROMK primary 5.58 (no result: Cl transport mod)
Cc1ccccc1-n1c(=S)[nH]c2nc3c(cc2c1=O)COC(C)(C)C3	none (no result: ABCG2 block, PMI act satM6P, PMI act, ABCB1 block)
O=C(O)C/C=C(/NC(=O)OCc1ccccc1)C(=O)OCc1ccccc1	PMI act satM6P 2.8
COC(=O)c1ccc2nc(Nc3nc4ccc(F)cc4s3)sc2c1	none (no result: ROMK primary)
N=C1/C(=C/c2ccc(-c3cccc(C(=O)O)c3)o2)C(=O)N=C2SC=C(c3ccccc3)N12	ROMK primary 2.3
NC(N)=NCC(O)CN(c1ccccc1)c1ccccc1 (centres undefined)	none (no result: ABCG2 block, PMI act satM6P, PMI act, ABCB1 block, ROMK primary)
S=c1nc[nH]c2c1ncn2C1CCCC1	none (no result: ABCG2 block, PMI act satM6P, PMI act, ABCB1 block, ROMK primary)
CN(Cc1ccccc1)C(=S)NC(=O)c1ccc(-c2ccccc2)cc1	Cl transport mod 29 (no result: ROMK primary)
O=C1c2oc3ccc(Cl)cc3c(=O)c2C(c2ccco2)N1CCN1CCOCC1 (centres undefined)	Cl transport mod 5.6 (no result: ROMK primary)
CSc1nc2oc3c(c2c2nncn12)CC(C)(C)SC3	PMI act satM6P 2.6 (no result: ROMK primary)
Cc1ccc(S(=O)(=O)N/N=C\c2cc([N+](=O)[O-])ccc2Cl)cc1	PMI act satM6P 2 (no result: Cl transport mod, ROMK primary)
COc1ccc(NC(=O)Cn2c(-c3ccccc3)cn(-c3ccc(C)cc3)c2=O)cc1	none
O=C(N/N=C/c1cc(Cl)cc([N+](=O)[O-])c1O)c1ccccc1NS(=O)(=O)c1cccs1	none (no result: ABCG2 block, PMI act satM6P, PMI act, ABCB1 block)
CCc1ccc2oc(=O)cc(CN(C)Cc3ccccc3)c2c1	ROMK primary -3.1
COC(=O)C(C)(C)ONC(=O)Nc1ccccc1	none (no result: ROMK primary)
CC(/C=N/n1c(-c2ccco2)n[nH]c1=S)=C\c1ccccc1	Cl transport mod 13 (no result: ROMK primary)
Cc1n(-c2ccccc2)c2ccc(Cl)cc2[n+]1CCO	none
Clc1ccc(C[n+]2csc3ccccc32)cc1	PMI act satM6P 2.2 (no result: Cl transport mod)
O=C1CCN1C1(C(=O)NC2CCCCC2)CCCC1	none
CCOC(=O)N1CCC(NC(=O)Cn2ncc3c4ccccc4n(C)c3c2=O)CC1	Cl transport mod -2.59 (no result: ROMK primary)
O=C(Nc1nc(-c2ccccn2)cs1)c1ccc(Br)s1	Cl transport mod 39 (no result: ROMK primary)
O=C(O)CCn1cc(/C=C/C(=O)c2ccc(Cl)cc2)c(-c2ccc(Br)cc2)n1	none (no result: ROMK primary)
CC(C)C(=O)N1CCc2cc(-c3csc(N)n3)ccc21	PMI act satM6P 2.1
CCN(CC)CCCn1c(=S)[nH]c2cc(Cl)ccc2c1=O	none (no result: Cl transport mod)
C=CCc1ccc(OCCOc2cccc3ccc(C)nc23)c(OC)c1	none
CS(=O)(=O)c1sc2nc(-c3cccs3)cc(-c3ccccc3)c2c1N	PMI act satM6P 2.2 (no result: ROMK primary)
Cc1ccccc1NC(=S)NN1CCN(C)CC1	none (no result: ROMK primary)
Cc1cc(C)n2c(SCC(C)C)nnc2n1	none (no result: ROMK primary)
COc1ccc(/C=C(\C#N)C(=O)NCCc2ccccc2)cc1OCc1ccccc1	none
CC(/C=N/n1c(-c2ccc(Cl)cc2)n[nH]c1=S)=C\c1ccco1	Cl transport mod 13 (no result: ROMK primary)
Cc1cc(NC(=O)c2cccc([N+](=O)[O-])c2)n(-c2ccccc2)n1	none
Cc1cc(C)c2c(N)c(C(=O)N3CCCCCC3)sc2n1	PMI act satM6P 2.3 (no result: Cl transport mod, ROMK primary)
COc1cc(/C=N/Nc2cccc(C)c2)cc(Br)c1O	PMI act satM6P 2.4
O=C(CSc1nc2ccccc2c(=O)n1Cc1ccco1)NCCN1C(=O)CSC1=O	none (no result: ABCG2 block, PMI act satM6P, PMI act, ABCB1 block, ROMK primary)
COc1cc(/C=C(\C#N)c2nn(CCO)c(N)c2C#N)cc(OC)c1OC	PMI act satM6P 2.2
C=CCN(CC=C)C(=S)NC(=O)c1ccc(C)c(Br)c1	Cl transport mod 45 (no result: ROMK primary)
CCCCC(c1nnnn1C1CCCC1)N1CCN(C2CCCC2)CC1 (centres undefined)	ROMK primary -3.17 (no result: Cl transport mod)
COc1ccc(S(=O)(=O)NCc2ccc(C(=O)N3CCc4ccccc4C3)cc2)cc1	none
Oc1ccc(/C=N/Nc2ccccc2)cc1	PMI act satM6P 2.5
Cc1cccc(C(=O)NNC(=O)C(=O)NC(C)(C)C)c1	none (no result: Cl transport mod, ROMK primary)
COC(=O)c1c(NS(=O)(=O)c2ccc(C)cc2)sc2c1CCC(C)C2 (centres undefined)	Cl transport mod 16 (no result: ROMK primary)
Cc1c(NC(=S)N/N=C/C=C/c2ccc([N+](=O)[O-])cc2)c(=O)n(-c2ccccc2)n1C	PMI act satM6P 2.1
Cc1ccc(C)c(NC(=S)N=Nc2c(O)n(C)c3ccc(S(=O)(=O)N4CCOCC4)cc23)c1	Cl transport mod 5.7 (no result: ROMK primary)
CCN=c1scc(-c2ccccc2)n1/N=C/c1ccccn1	Cl transport mod -3.8 (no result: ROMK primary)
